Non-standard residues stand in square brackets, D forms with d. Residues, ends and D or L forms follow the SMILES beside them. *: point of attachment. βGlc = OC[C@H]1O[C@@H](*)[C@H](O)[C@@H](O)[C@@H]1O; Aib = CC(C)(N)C(=O)O; GABA = NCCCC(=O)O Where only a bound is given, the exact number is not on record here.

Experiment [1] deals with T1, Delta-type opioid receptor (Homo sapiens, UniProt P41143). The experiment is described as follows: Displacement of [3H]-naltrindole from human delta opioid receptor expressed in CHO cells after 3 hrs by scintillation counting analysis. Type of experiment: cell-based. In outline: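 Binding used CHO-cell membranes bearing human δ receptor and 0.2 nM (final) [3H]naltrindole, incubated 3 h at 25 °C in 50 mM Tris-HCl pH 7.5. Nonspecific binding was defined with 100 μM naloxone. Samples were glass-fiber filtered, washed with cold buffer and scintillation counted. IC50 came from a log-probit least-squares fit and was converted to Ki as IC50/(1+S).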
T1 sequence (P41143 whole entry): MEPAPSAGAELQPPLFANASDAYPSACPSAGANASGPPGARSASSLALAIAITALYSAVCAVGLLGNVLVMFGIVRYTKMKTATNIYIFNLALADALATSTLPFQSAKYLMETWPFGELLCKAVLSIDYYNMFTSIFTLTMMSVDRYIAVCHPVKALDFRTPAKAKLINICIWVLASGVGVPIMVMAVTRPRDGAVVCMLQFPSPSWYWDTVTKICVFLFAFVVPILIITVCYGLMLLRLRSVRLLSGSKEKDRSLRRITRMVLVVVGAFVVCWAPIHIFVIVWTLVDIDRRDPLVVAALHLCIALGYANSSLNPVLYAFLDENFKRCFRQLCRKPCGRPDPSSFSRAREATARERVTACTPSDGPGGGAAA
Background: In a radioligand displacement assay an active substance lowers the binding of a labelled ligand.

The target in the next experiment is Mu-type opioid receptor (Homo sapiens, UniProt P35372). As to the kind of experiment: Displacement of [3H]-DAMGO from human mu opioid receptor expressed in CHO cells after 60 mins by scintillation counting analysis. The format is cell-based. In outline:
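Membranes from CHO cells stably expressing human μ receptor were incubated with 0.25 nM (final) [3H]DAMGO in 50 mM Tris-HCl pH 7.5 for 60 min at 25 °C. Bound radioligand was separated by glass-fiber filtration with cold buffer washes and counted by scintillation. IC50 came from a least-squares log-probit fit, and Ki from IC50/(1+S).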

Experiment [2] concerns the target Kappa-type opioid receptor (Homo sapiens, UniProt P41145). As to the kind of experiment: Displacement of [3H]-U69593 from human kappa opioid receptor expressed in CHO cells after 60 mins by scintillation counting analysis. The format is cell-based. In outline: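 Human κ receptor stably expressed in CHO cells was used as a membrane prep. It was incubated with 1 nM (final) [3H]U69,593 for 60 min at 25 °C in 50 mM Tris-HCl pH 7.5, with 10 μM naloxone defining nonspecific binding. Samples were filtered through glass-fiber filters presoaked ≥30 min in 0.1% polyethylenimine, washed cold and scintillation counted. Ki was derived from a log-probit IC50 via IC50/(1+S).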

In experiment [3] the target is T1, Delta-type opioid receptor. As to the kind of experiment: Displacement of [3H]-naltrindole from human delta opioid receptor expressed in CHO cells at 10 uM after 3 hrs by scintillation counting analysis relative to control. The format is cell-based.
Experiment [4] has as its system Mus musculus. The experiment is described as follows: Antinociceptive activity in icv dosed CD-1 mouse by 55 degC warm water tail-flick test. Type of experiment: functional. In outline:
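Male CD-1 mice (27−30 g), 8−10 per group. Compound in distilled water, given icv under light ether anaesthesia, 2 mm caudal and 2 mm lateral from bregma. 55 °C warm-water tail-flick: baseline latency taken first, and mice not responding within 5 s excluded. Retested at various times after dosing. %Antinociception = 100(test − control latency)/(10 − control latency). A50 doses derived.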

In experiment [5] the test system is Mus musculus. As to the kind of experiment: Antinociceptive activity in iv dosed CD-1 mouse by 55 degC warm water tail-flick test. The format is functional. In outline:
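Male CD-1 mice (27−30 g), 8−10 per group. Compound in 0.9% saline, injected into the tail vein at 0.1 mL/10 g after the vein was dilated in 40 °C water. Tail immersion in 55 °C water, with baseline latency first and 5 s non-responders excluded. Tested at intervals post-dose. %Antinociception = 100(test − control latency)/(10 − control latency). A50 values obtained.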

Sequence of Mu-type opioid receptor (P35372 whole entry): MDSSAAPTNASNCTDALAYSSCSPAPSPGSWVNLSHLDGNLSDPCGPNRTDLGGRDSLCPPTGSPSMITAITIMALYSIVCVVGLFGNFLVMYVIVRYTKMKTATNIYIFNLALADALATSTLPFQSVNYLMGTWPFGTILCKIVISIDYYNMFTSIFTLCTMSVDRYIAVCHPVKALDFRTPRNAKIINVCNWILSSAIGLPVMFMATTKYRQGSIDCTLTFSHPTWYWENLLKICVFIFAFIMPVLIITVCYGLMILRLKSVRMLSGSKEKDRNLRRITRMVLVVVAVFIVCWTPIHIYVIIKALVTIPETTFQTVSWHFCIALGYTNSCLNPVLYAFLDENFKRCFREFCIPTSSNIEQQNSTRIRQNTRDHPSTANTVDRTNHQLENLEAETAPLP
Sequence of Kappa-type opioid receptor (P41145 whole entry): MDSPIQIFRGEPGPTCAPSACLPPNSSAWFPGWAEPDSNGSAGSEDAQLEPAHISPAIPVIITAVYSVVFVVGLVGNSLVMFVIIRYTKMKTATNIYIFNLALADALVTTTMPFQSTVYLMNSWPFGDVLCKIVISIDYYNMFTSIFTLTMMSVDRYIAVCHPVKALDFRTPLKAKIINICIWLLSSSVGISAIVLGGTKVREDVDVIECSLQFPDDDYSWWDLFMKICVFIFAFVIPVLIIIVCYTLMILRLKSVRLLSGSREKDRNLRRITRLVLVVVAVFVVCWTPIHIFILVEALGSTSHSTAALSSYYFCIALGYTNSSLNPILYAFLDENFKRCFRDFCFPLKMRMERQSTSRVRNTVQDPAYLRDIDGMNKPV

`CC(C)C[C@H](NC(=O)[C@H](CO[C@@H]1O[C@H](CO)[C@@H](O)[C@H](O)[C@H]1O)NC(=O)[C@H](CCCCN)NC(=O)[C@H](CC(C)C)NC(=O)[C@H](C)NC(=O)[C@H](CCCCN)NC(=O)[C@H](CCC(=O)O)NC(=O)C(C)(C)NC(=O)[C@H](CC(C)C)NC(=O)[C@H](CC(N)=O)NC(=O)CCNC(=O)[C@H](Cc1ccccc1)N(C)C(=O)CNC(=O)[C@@H](C)NC(=O)[C@@H](N)Cc1ccc(O)cc1)C(N)=O`: the Ki (usually the dissociation constant of the complex between target and ligand, obtained from inhibition or displacement) in experiment [1] was found to be 1400 nM; on Mu-type opioid receptor, 4.8 nM; in experiment [2], 200 nM.
In the case of `CC(C)C[C@H](NC(=O)[C@H](CO[C@@H]1O[C@H](CO)[C@@H](O)[C@H](O)[C@H]1O)NC(=O)[C@H](CCCCN)NC(=O)[C@H](CC(C)C)NC(=O)[C@H](C)NC(=O)[C@H](CCCCN)NC(=O)[C@H](CCC(=O)O)NC(=O)C(C)(C)NC(=O)[C@H](CC(C)C)NC(=O)[C@H](CC(N)=O)NC(=O)[C@@H]1CCCN1C(=O)[C@@H]1CCCN1C(=O)[C@H](Cc1ccccc1)N(C)C(=O)CNC(=O)[C@@H](C)NC(=O)[C@@H](N)Cc1ccc(O)cc1)C(N)=O`, the results for the Ki (in experiment [1]; at Mu-type opioid receptor; in experiment [2]) were 2300 nM, 15 nM and 19 nM, respectively.
The corresponding values for `CC(C)C[C@H](NC(=O)[C@H](CO[C@@H]1O[C@H](CO)[C@@H](O)[C@H](O)[C@H]1O)NC(=O)[C@H](CCCCN)NC(=O)[C@H](CC(C)C)NC(=O)[C@H](C)NC(=O)[C@H](CCCCN)NC(=O)[C@H](CCC(=O)O)NC(=O)C(C)(C)NC(=O)[C@H](CC(C)C)NC(=O)[C@H](CC(N)=O)NC(=O)[C@@H]1CCCN1C(=O)CCNC(=O)[C@H](Cc1ccccc1)N(C)C(=O)CNC(=O)[C@@H](C)NC(=O)[C@@H](N)Cc1ccc(O)cc1)C(N)=O` are 1200 nM, 5.6 nM and 100 nM.
Take `CC(C)C[C@H](NC(=O)[C@H](CO[C@@H]1O[C@H](CO)[C@@H](O)[C@H](O)[C@H]1O)NC(=O)[C@H](CCCCN)NC(=O)[C@H](CC(C)C)NC(=O)[C@H](C)NC(=O)[C@H](CCCCN)NC(=O)[C@H](CCC(=O)O)NC(=O)C(C)(C)NC(=O)[C@H](CC(C)C)NC(=O)[C@H](CC(N)=O)NC(=O)[C@H](C)NC(=O)[C@H](CC(C)C)NC(=O)[C@H](Cc1ccccc1)NC(=O)CNC(=O)[C@@H](NC(=O)[C@@H](N)Cc1ccc(O)cc1)[C@@H](C)O)C(N)=O` (H-YTGFLANL[Aib]EKALKS(βGlc)L-NH2): the inhibition constant (Ki) in experiment [1] was determined as 21 nM; on Mu-type opioid receptor, 39 nM; in experiment [2] it was 9.7 nM.
As for `CC(C)C[C@H](NC(=O)[C@H](CO[C@@H]1O[C@H](CO)[C@@H](O)[C@H](O)[C@H]1O)NC(=O)[C@H](CC(N)=O)NC(=O)[C@H](CC(C)C)NC(=O)[C@H](C)NC(=O)[C@H](CC(N)=O)NC(=O)[C@H](CC(N)=O)NC(=O)C(C)(C)NC(=O)[C@H](CC(C)C)NC(=O)[C@H](CC(N)=O)NC(=O)CNC(=O)CNC(=O)[C@H](Cc1ccccc1)N(C)C(=O)CNC(=O)[C@@H](C)NC(=O)[C@@H](N)Cc1ccc(O)cc1)C(N)=O`, the results for the inhibitory constant (Ki) (at Mu-type opioid receptor; in experiment [2]) were 5.2 nM and 340 nM, respectively. Further, the Activity in experiment [3] came out at 22%.
The corresponding values for `CC(C)C[C@H](NC(=O)[C@H](CO[C@@H]1O[C@H](CO)[C@@H](O)[C@H](O)[C@H]1O)NC(=O)[C@H](CCCCN)NC(=O)[C@H](CC(C)C)NC(=O)[C@H](C)NC(=O)[C@H](CCCCN)NC(=O)[C@H](CCC(=O)O)NC(=O)C(C)(C)NC(=O)[C@H](CC(C)C)NC(=O)[C@H](CC(N)=O)NC(=O)[C@@H]1CCCN1C(=O)[C@H](Cc1ccccc1)N(C)C(=O)CNC(=O)[C@@H](C)NC(=O)[C@@H](N)Cc1ccc(O)cc1)C(N)=O` are 8.8 nM, 340 nM and 31%.
On to `CC(C)C[C@H](NC(=O)[C@H](CO[C@@H]1O[C@H](CO)[C@@H](O)[C@H](O)[C@H]1O)NC(=O)[C@H](CCCCN)NC(=O)[C@H](CC(C)C)NC(=O)[C@H](C)NC(=O)[C@H](CCCCN)NC(=O)[C@H](CCC(=O)O)NC(=O)C(C)(C)NC(=O)[C@H](CC(C)C)NC(=O)[C@H](CC(N)=O)NC(=O)CNC(=O)[C@H](CC(C)C)NC(=O)[C@H](Cc1ccccc1)NC(=O)CNC(=O)[C@@H](NC(=O)[C@@H](N)Cc1ccc(O)cc1)[C@@H](C)O)C(N)=O` (H-YTGFLGNL[Aib]EKALKS(βGlc)L-NH2), for which the Ki worked out at 31 nM in experiment [1], 26 nM on Mu-type opioid receptor and 14 nM in experiment [2].
On to `CC(C)C[C@H](NC(=O)[C@H](CO[C@@H]1O[C@H](CO)[C@@H](O)[C@H](O)[C@H]1O)NC(=O)[C@H](CCCCN)NC(=O)[C@H](CC(C)C)NC(=O)[C@H](C)NC(=O)[C@H](CCCCN)NC(=O)[C@H](CCCCN)NC(=O)C(C)(C)NC(=O)[C@H](CC(C)C)NC(=O)[C@H](CC(N)=O)NC(=O)CNC(=O)CNC(=O)[C@H](Cc1ccccc1)N(C)C(=O)CNC(=O)[C@@H](C)NC(=O)[C@@H](N)Cc1ccc(O)cc1)C(N)=O`, for which the inhibitory constant (Ki) on Mu-type opioid receptor came to 21 nM; in experiment [2] it was 430 nM. Further, the Activity in experiment [3] is 0%.
As to `CC(C)C[C@H](NC(=O)[C@H](CO)NC(=O)CCCNC(=O)[C@H](CC(C)C)NC(=O)[C@H](Cc1ccccc1)NC(=O)CNC(=O)[C@@H](NC(=O)[C@@H](N)Cc1ccc(O)cc1)[C@@H](C)O)C(N)=O` (H-YTGFL[GABA]SL-NH2), the Ki came out at 6.6 nM in experiment [1], 3.8 nM at Mu-type opioid receptor and 39 nM in experiment [2]. The values for the A50 in the experiment on Mus musculus [4] and in the experiment with Mus musculus [5] were 0.06 nmol and greater than 11.3 µmol/kg, respectively.
The corresponding values for `CC(C)C[C@H](NC(=O)[C@H](CO[C@@H]1O[C@H](CO)[C@@H](O)[C@H](O)[C@H]1O)NC(=O)CCCNC(=O)[C@H](CC(C)C)NC(=O)[C@H](Cc1ccccc1)NC(=O)CNC(=O)[C@@H](NC(=O)[C@@H](N)Cc1ccc(O)cc1)[C@@H](C)O)C(N)=O` (H-YTGFL[GABA]S(βGlc)L-NH2) are 15 nM, 6.6 nM, 71 nM, 0.06 nmol and 2.54 µmol/kg.
For the compound `CC(C)C[C@H](NC(=O)[C@H](CO[C@@H]1O[C@H](CO)[C@@H](O)[C@H](O)[C@H]1O)NC(=O)[C@H](CCCCN)NC(=O)[C@H](CC(C)C)NC(=O)[C@H](C)NC(=O)[C@H](CCCCN)NC(=O)[C@H](CCC(=O)O)NC(=O)C(C)(C)NC(=O)[C@H](CC(C)C)NC(=O)[C@H](CC(N)=O)NC(=O)CNC(=O)CNC(=O)[C@H](Cc1ccccc1)N(C)C(=O)CNC(=O)[C@@H](C)NC(=O)[C@@H](N)Cc1ccc(O)cc1)C(N)=O`, the Ki turned out to be 1500 nM in experiment [1], 2.8 nM on Mu-type opioid receptor and 59 nM in experiment [2].
Regarding `CC(C)C[C@H](NC(=O)[C@H](CO[C@@H]1O[C@H](CO)[C@@H](O)[C@H](O)[C@H]1O)NC(=O)[C@H](CCCCN)NC(=O)[C@H](CC(C)C)NC(=O)[C@H](C)NC(=O)[C@H](CCCCN)NC(=O)[C@H](CCC(=O)O)NC(=O)C(C)(C)NC(=O)[C@H](CC(C)C)NC(=O)[C@H](CC(N)=O)NC(=O)[C@H]1CCCN1C(=O)[C@H](CC(C)C)NC(=O)[C@H](Cc1ccccc1)NC(=O)CNC(=O)[C@@H](NC(=O)[C@@H](N)Cc1ccc(O)cc1)[C@@H](C)O)C(N)=O`, the inhibitory constant (Ki) in experiment [1] (cho) was 73 nM; on Mu-type opioid receptor (cho) it was 27 nM; in experiment [2] (cho), 78 nM.
In the case of `CC(C)C[C@H](NC(=O)[C@H](CO[C@@H]1O[C@H](CO)[C@@H](O)[C@H](O)[C@H]1O)NC(=O)[C@H](CCCCN)NC(=O)[C@H](CC(C)C)NC(=O)[C@H](C)NC(=O)[C@H](CCCCN)NC(=O)[C@H](CCC(=O)O)NC(=O)C(C)(C)NC(=O)[C@H](CC(C)C)NC(=O)[C@H](CC(N)=O)NC(=O)[C@@H]1CCCN1C(=O)CNC(=O)[C@H](Cc1ccccc1)N(C)C(=O)CNC(=O)[C@@H](C)NC(=O)[C@@H](N)Cc1ccc(O)cc1)C(N)=O`, the Ki in experiment [1] is 840 nM; at Mu-type opioid receptor, 3.2 nM; in experiment [2] it was 45 nM.
The corresponding values for `CC(C)C[C@H](NC(=O)[C@H](CO[C@@H]1O[C@H](CO)[C@@H](O)[C@H](O)[C@H]1O)NC(=O)[C@H](CCCCN)NC(=O)[C@H](CC(C)C)NC(=O)[C@H](C)NC(=O)[C@H](CC(N)=O)NC(=O)[C@H](CCCCN)NC(=O)C(C)(C)NC(=O)[C@H](CC(C)C)NC(=O)[C@H](CC(N)=O)NC(=O)CNC(=O)CNC(=O)[C@H](Cc1ccccc1)N(C)C(=O)CNC(=O)[C@@H](C)NC(=O)[C@@H](N)Cc1ccc(O)cc1)C(N)=O` are 430 nM, 0.24 nM and 11 nM.

The values are drawn from ChEMBL document CHEMBL3596173, “Structural Requirements for CNS Active Opioid Glycopeptides” (J Med Chem, 2015).
